# Screening results deposited in PubChem BioAssay by several laboratories.
# WT yeast gro inh – growth inhibition of WT yeast, mitochondrial fusion screen; mitochondrial fusion phenotypic screen, WT strain; inhibition, % at 10 µM; hit rate 2.1% among 190,000; AID 1362; in the data active means inhibition above about 58%; tested in S. cerevisiae
# L major viab – reduces viability of Leishmania major promastigotes. resazurin fluorescence viability. inhibition, % at 10 µM. hit rate 9% among 200,000; in the data active means inhibition above about 50%;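 further: promastigotes grown with compound for 44 hours at 28 °C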
# PMI activator – activators of human phosphomannose isomerase; P34949; purified human PMI, coupled resazurin fluorescence, 20 min; active compounds read high; 1 = vehicle control, 0 substrate-free wells; activation factor at 20 µM; hit rate 0.005% among 190,000; AID 1214;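 active means activation factor of 2 or more at 20 µM, relative to plate controls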
# Target sequence (P34949 whole entry, looked up): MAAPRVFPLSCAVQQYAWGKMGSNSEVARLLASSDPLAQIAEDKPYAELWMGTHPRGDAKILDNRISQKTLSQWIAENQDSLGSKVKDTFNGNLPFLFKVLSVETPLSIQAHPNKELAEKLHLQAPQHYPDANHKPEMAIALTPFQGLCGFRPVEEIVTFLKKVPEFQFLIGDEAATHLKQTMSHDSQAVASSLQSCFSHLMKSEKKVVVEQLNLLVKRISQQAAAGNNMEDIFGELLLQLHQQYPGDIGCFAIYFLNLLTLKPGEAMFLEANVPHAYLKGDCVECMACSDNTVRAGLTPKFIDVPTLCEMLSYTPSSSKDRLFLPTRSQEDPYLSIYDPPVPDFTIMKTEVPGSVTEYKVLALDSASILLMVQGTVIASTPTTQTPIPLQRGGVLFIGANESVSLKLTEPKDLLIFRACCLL
# Rad51 HR inh – blocks human Rad51 in homologous recombination; inhibition, % at 10 µM; AID 1385; hRad51 DNA strand exchange, fluorescence dequenching; hit rate 0.085% among 200,000; Q06609;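 active means inhibition above 40% at the single screening dose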
#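 Test system: preformed human Rad51 ssDNA filaments; also added: Donor/quencher-labelled 47-bp dsDNA substrate; doses: 10 µM final, single point; times: 37 °C 15-min filament assembly, 30-min compound preincubation, 15-min exchange; detection: FRET fluorescence dequenching, excitation 485 nm, emission 520 nm; read-out basis: Fluorescence-based percent inhibition, control- and blank-normalised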
# PMI act satM6P – increases human PMI activity with near-saturating mannose 6-phosphate; P34949; coupled PMI enzyme assay, resazurin fluorescence, 20 min; active compounds read high; 1 = untreated enzyme, 0 = substrate-free blank; activation factor at 20 µM; hit rate 0.34% among 190,000;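 active means activation factor of 2 or more at 20 µM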
#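 Test system – human PMI in coupled enzyme assay · Timing – 20 min incubation at room temperature · Detection – Diaphorase-driven resazurin-to-resorufin fluorescence, excitation 544, emission 590 nm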
# Calpain2 inh – calpain II (pig) inhibition; purified calpain II, fluorogenic peptide substrate, 30 min; inhibition, % at 16 µM; hit rate 0.37% among 220,000; AID 1236;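 active means inhibition above about 50%, limit read from the data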
# L major 1uM – L. major promastigote growth inhibition, 1 uM repeat; shares compounds with L major viab; resazurin fluorescence, 48 h; inhibition, % at 1 µM; hit rate 13% among 1,100; AID 1258;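 active means inhibition above about 50% in both repeat tests, limit read from the data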
# A number is an active result; 0 = inactive; - = no result shown. In the library only some 9.8% were active in any assay of this set; here they are far more common.
SMILES,WT yeast gro inh,L major viab,PMI activator,Rad51 HR inh,PMI act satM6P,Calpain2 inh,L major 1uM
COc1ccc(C2SCC(=O)N2c2nnc(C34CC5CC(CC(C5)C3)C4)s2)cc1 (stereo not drawn),0,98,0,0,0,0,0
CCOC(=O)Nc1ccc2c(c1)Nc1ccccc1S2,0,67,0,0,0,0,0
Cc1ccc2c(c1C)NC(=O)C21N2CCCC2C(C(=O)c2ccc3ccccc3c2)C12C(=O)Nc1ccccc12 (stereo not drawn),-,-,-,0,-,0,-
CCOC(=O)c1ccc(NC(=O)N2CCN(C(=O)C3CCCO3)CC2)cc1 (stereo not drawn),0,0,0,0,0,0,-
COc1ccc(/C=C2\CN(Cc3ccccc3)C/C(=C\c3ccc(OC)cc3OC)C2=O)c(OC)c1,0,71,0,-,0,0,0
COc1ccc(O[C@H]2C=C[C@@H](c3ccccc3)O[C@@H]2CO/N=C(\C)CCN2CCCCc3nc(C)c(C)cc32)cc1,60,84,0,-,0,0,0
S=C(NCCc1ccc(Cl)cc1)NC1CC1,0,0,0,0,0,0,-
COc1ccc(C(=O)OCC(=O)c2c(N)n(C)c(=O)n(C)c2=O)cc1OC,0,0,0,0,0,0,-
CC(C)(C)c1cc(C(C)(C)C)cc(S(=O)(=O)CCc2ccccn2)c1,0,60.0,0,0,0,0,0
CCOc1cc(N2CCOCC2)c(OCC)cc1NC(=O)CSc1ncn[nH]1,0,0,0,0,0,0,-
O=C(CSc1cccc2cccc(Cl)c12)NCc1cccs1,0,0,0,0,0,0,-
Cc1cc(C)c(C(CC(=O)c2cccs2)C(C#N)C#N)c(C)c1 (stereo not drawn),0,92,0,0,0,0,0
Cc1cc(C)c(C#N)c(SCC(=O)c2ccccc2)n1,0,100,0,0,0,0,0
CC(C)CN(C(=O)c1ccc(=O)n(C)n1)c1nc2ccccc2s1,0,57,0,0,0,0,0
CCOc1ccc(-c2nc(N)ncc2Oc2cccc(OC)c2)c(O)c1,0,0,0,0,0,0,-
CC1=NN(/C(=N\c2nnc(C)s2)Nc2ccc(C(C)(C)C)cc2)[C@H](c2ccc(C)cc2)S1,80,64,0,0,0,0,0
C=C1c2cc3c(cc2NC(=S)N1Cc1ccccc1)OCO3,-,-,-,-,-,0,-
N#Cc1cc2sc3nnc(-c4ccncc4)n3c2cc1C#N,0,54,0,0,0,0,0
COc1ccc(C2C(C(=O)Nc3cc(OC)c(OC)c(OC)c3)c3ccccc3C(=O)N2C)cc1OC (stereo not drawn),0,0,0,0,0,0,-
CCc1ccc(NSc2ccccc2[N+](=O)[O-])cc1,80,99,0,0,0,0,71
CC(CCc1ccc(O)cc1)N(C)CCc1ccccc1 (stereo not drawn),0,94,0,0,0,0,0
NNc1nc(-c2ccccc2)cc(-c2ccccc2)n1,69.8,91.0,0,0,0,0,0
COc1cccc(CNC(=O)c2cc3oc4ccccc4c3n2C)c1OC,0,0,0,0,0,0,-
CC(CCc1ccccc1)N(C)CC(O)c1cccc([N+](=O)[O-])c1 (stereo not drawn),-,-,-,-,-,0,-
CCCCc1cc(O)c(CCCC)c(O)c1,0,99,0,0,0,0,0
SMILES,WT yeast gro inh,L major viab,PMI activator,Rad51 HR inh,PMI act satM6P,Calpain2 inh,L major 1uM
CCn1ccnc1CN(C)Cc1nc(-c2cccc(Cl)c2)no1,0,0,0,0,0,0,-
CCN(C(=O)COC(=O)c1nn(-c2ccccc2)c(=O)c2ccccc12)C1CCS(=O)(=O)C1 (stereo not drawn),-,-,-,0,-,0,-
Brc1cccc(-c2n[nH]c(-c3ccccc3)n2)c1,0,57,0,-,0,0,0
Cc1c([N+](=O)[O-])ccc(S(=O)(=O)N2CCC(C(N)=O)CC2)c1C,0,83.7,0,0,0,0,0
C/C(CCN1CCc2nc(-c3ccccc3)c(-c3ccccc3)cc2C1)=N\O[C@@H](C)c1cc(-c2c(C)cc(C)cc2C)no1,0,83.3,0,-,0,0,0
Cc1ccc(CNC(=O)c2cccc(OCc3c(C)noc3C)c2)cc1,0,80,0,0,0,0,0
CC(=O)Nc1ccc(-c2csc(NC(=O)C3CCN(S(=O)(=O)c4cccs4)CC3)n2)cc1,0,70.1,0,0,0,0,0
Cn1cc(CN2C[C@]3(C)C[C@H]2CC(C)(C)C3)c(-c2ccc3c(c2)OCCO3)n1,0,0,0,-,0,0,-
C=CCn1c(-c2ccccc2)nc2nc3ccccc3nc21,0,0,0,0,0,0,-
CN1CCN(c2nc(N3CCN(c4ccccc4)CC3)ncc2F)CC1,0,65,0,0,0,0,0
COc1cc(NC(C)CCCN)c2ncccc2c1Oc1ccccc1 (stereo not drawn),0,101,0,0,0,0,101
CCC1CCCCN1C(=O)CSc1nc(N)cc(N)n1 (stereo not drawn),0,0,0,0,0,0,-
NC(=S)Nc1cccc2cc3ccccc3cc12,0,98,0,0,0,0,0
FC(F)Oc1ccc(/C=N/c2c(-c3ccc(OC(F)F)cc3)nc3n2CCS3)cc1,0,72,0,0,0,0,0
COc1cc(/C=C/C(=O)O)cc(S(=O)(=O)Nc2ccc3nc(SC)sc3c2)c1OC,0,0,0,0,0,0,-
Clc1nc(-c2ccccc2)cc(-c2ccccc2)n1,0,0,0,0,0,0,-
CCC(C)n1c(=S)[nH]c2ccccc2c1=O (stereo not drawn),0,0,0,0,0,0,-
COc1ccc(-c2cc(-c3nnc(COC(=O)c4ccncc4)o3)c3ccccc3n2)cc1OC,0,0,0,0,0,0,-
N#Cc1cc(Oc2ccc3ccccc3c2)c(-n2nnc3ccccc32)cc1C#N,0,52,0,0,0,0,96
CC(C)CCn1c(O)c(N=Nc2ccccn2)c2ccccc21,68,69,0,0,0,0,0
C1CCC(C(CC2CCCCN2)C2CCCCC2)CC1 (stereo not drawn),0,100,0,0,0,0,0
COc1ccc(CCN(C)C(=O)C2CCN(Cc3ccc(C)cc3)CC2)cc1OC,0,0,0,0,0,0,-
CCOc1ccc(Br)cc1S(=O)(=O)Nc1ccccc1N1CCOCC1,0,100,0,0,0,0,0
CS(=O)(=O)N1CCCC(C(=O)N2CCN(c3cccc(Cl)c3)CC2)C1 (stereo not drawn),0,0,0,-,0,0,-
CCCCCCNc1nc(-c2ccc(OC)cc2)c(CCC(=O)O)s1,0,0,0,0,0,0,-
CC(C)CC(NC(=O)CCl)c1ccccc1 (stereo not drawn),0,0,0,0,0,0,-
Cc1ccc(-c2nnn(CC(=O)Nc3nnc(C(C)C)s3)n2)cc1,0,0,0,0,0,0,-
O=C(/C=C/c1ccccc1)NC1CCCc2ccccc21 (stereo not drawn),0,0,0,0,0,0,-
CNC(=O)/C=C1\NC(C)(C)Cc2c1ccc1ccccc21,0,54,0,0,0,0,0
CN(CCc1ccccn1)S(=O)(=O)c1ccccc1F,-,0,0,0,0,-,-
